Assay outcomes: PubChem, several laboratories
Most compounds without a hit are left out; they make up all but 2.9% or so of the library.
SUMO HTRF inh: inhibitors of in vitro SUMOylation cascade, primary screen, biochemical, HTRF, uHTS; HTRF SUMOylation assay, SAE1/SAE2 + UBC9; AID 2006, 2009; SUMO-conjugating enzyme UBC9 (Homo sapiens), P63279; inhibition, % at 35 µM; 0.36% of 290,000 active; in the data active = inhibition above about 50%, passing the limit was not always enough
Target sequence (P63279 whole entry, looked up): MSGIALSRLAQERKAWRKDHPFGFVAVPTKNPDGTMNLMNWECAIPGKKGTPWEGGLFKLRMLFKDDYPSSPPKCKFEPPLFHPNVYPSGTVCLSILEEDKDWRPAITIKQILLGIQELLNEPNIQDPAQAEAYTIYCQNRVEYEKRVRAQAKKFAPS
FID counter: compounds displacing fluorescent DNA intercalator, primary screen, artefact control for HCV NS3 helicase inhibitor project, biochemical, FID fluorescence | AID 1845, 2009 | DNA fluorescent intercalator displacement | 0.17% of 290,000 active | inhibition, % at 7.9 µM; in the data active = inhibition above about 37%;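 note: 0% = vehicle and 100% = reference compound; higher means more ethidium bromide displaced from hairpin DNA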
SUMO Mot1 rescue: yeast Mot1-301 growth rescue at high temperature, primary screen, SUMOylation pathway inhibitor project, S. cerevisiae, ATP luminescence, 38.5C; 1% of 320,000 active; S. cerevisiae Mot1-301 growth rescue; percent above DMSO median, 100 means doubled; AID 2716, 2010; growth rescue, % at 18.8 µM;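 active = every valid replicate shows activation above 250% relative to neutral control wells; inactive = the rest, any valid replicate at or below 250%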;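 note: OY570 slx delta 5 strain wells were the positive control but not used for scaling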
NALP1 yeast inh: NALP1 inflammasome inhibitors in reconstituted yeast, colorimetric, S. cerevisiae, triplicate retest; 0.61% of 280,000 active; inhibition, % at 10 µM; S. cerevisiae NALP1/ASC/caspase-1 growth, X-gal OD620, 72 h; in the data active = inhibition mostly above about 24%, no sharp cut-off; inactive = mostly below about 32%
VIM-2 inhibitor: VIM-2 metallo-beta-lactamase inhibitors, primary screen, biochemical, epi-absorbance readout, Pseudomonas aeruginosa enzyme | purified VIM-2, nitrocefin hydrolysis, epi-absorbance fluorescence | inhibition, % at 5.6 µM | 0.89% of 290,000 active;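 active = inhibition above the mean of all tested compounds plus 3 SD, cutoff set per screening run, cut at about 7.5% in these data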;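 note: red hydrolysis product quenches plate fluorescence so inhibitors raise well fluorescence; 0% = enzyme with DMSO and 100% = DMSO without enzyme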
IMP-1 inh-1: IMP-1 metallo-beta-lactamase inhibitors, primary screen, biochemical, epi-absorbance readout, Pseudomonas aeruginosa enzyme; 0.45% of 290,000 active; inhibition, % at 5.6 µM; metallo-beta-lactamase IMP-1 (Pseudomonas aeruginosa); AID 1556, 2009; purified IMP-1, nitrocefin hydrolysis, epi-absorbance fluorescence;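 active = inhibition above the mean plus 3 SD of all compounds in the same screening run, cut at about 4.5% in these data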;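 note: 0% = IMP-1 with DMSO and 100% = DMSO wells lacking enzyme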
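System: purified IMP-1 / Input: IMP-1 dispensed at 0.2 nM / Medium: 50 mM HEPES pH 7.1, 50 µM ZnSO4, 0.05% Brij 35 / Timing: 15 min enzyme–compound preincubation, then 25 min nitrocefin reaction, 25 °C / Technique: plate fluorescence quenching by hydrolysis product, ex 480/em 530 nm / Repeats: singlicate testing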
IMP-1 inh-2: IMP-1 metallo-beta-lactamase inhibitors, confirmation, selectivity assay for selective VIM-2 inhibitor project, biochemical, epi-absorbance readout, triplicate. inhibition, % at 5.6 µM. purified IMP-1, nitrocefin hydrolysis, epi-absorbance fluorescence. shares compounds with VIM-2 inhibitor. 1,300 tested, under 10 active; call rule not given here;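 note: 0% = enzyme with vehicle and 100% = vehicle without enzyme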
VIM-2 FRET ctr: VIM-2 inhibitors in FRET format, confirmation, artefact control for selective VIM-2 inhibitor project, biochemical, epi-absorbance artifact exclusion; shares compounds with VIM-2 inhibitor; purified VIM-2, CCF2 FRET substrate hydrolysis; inhibition, % at 5.6 µM; 23% of 1,300 active;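 active = inhibition above the mean of all tested compounds plus 3 SD, cut at about 19% in these data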;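 note: 0% = VIM-2 plus DMSO and 100% = no enzyme wells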
TEM-1 counter: TEM-1 serine beta-lactamase inhibitors, counter-screen for VIM-2 inhibitor project, biochemical, epi-absorbance, HTS; Purified TEM-1, nitrocefin hydrolysis, epi-absorbance fluorescence; inhibition, % at 5.6 µM; 3% of 1,300 active; shares compounds with VIM-2 inhibitor;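 active = inhibition above that campaign's mean inhibition plus 3 SD, cut at about 0.46% in these data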;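 note: 0% = TEM-1 with DMSO and 100% = TEM-1 with 100 µM potassium clavulanate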
Target sequence (P62593 whole entry, looked up): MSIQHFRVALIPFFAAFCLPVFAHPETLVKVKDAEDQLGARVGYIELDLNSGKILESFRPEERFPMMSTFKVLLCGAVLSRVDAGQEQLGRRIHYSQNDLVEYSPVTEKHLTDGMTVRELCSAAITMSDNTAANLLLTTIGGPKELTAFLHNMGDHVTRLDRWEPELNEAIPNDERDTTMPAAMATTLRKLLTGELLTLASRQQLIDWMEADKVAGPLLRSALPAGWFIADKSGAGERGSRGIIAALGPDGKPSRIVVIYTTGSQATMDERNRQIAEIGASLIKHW
VIM-2 confirm 2: VIM-2 metallo-beta-lactamase inhibitors, confirmation, biochemical, epi-absorbance, hits shared with IMP-1 screen; shares compounds with VIM-2 inhibitor; purified VIM-2, nitrocefin hydrolysis; inhibition, % at 5.6 µM; 96% of 1,300 active; AID 2187, 2009;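 active = inhibition of the VIM-2 beta-lactamase enzyme above about 11% from the earlier first-round screen, limit read from the data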;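 note: 0% = VIM-2 with DMSO and 100% = buffer wells without enzyme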
Numbers without * were called inactive; nt = no result shown.

SMILES | SUMO HTRF inh | FID counter | SUMO Mot1 rescue | NALP1 yeast inh | VIM-2 inhibitor | IMP-1 inh-1 | IMP-1 inh-2 | VIM-2 FRET ctr | TEM-1 counter | VIM-2 confirm 2
O=C(NCCCN1CCCCCC1)c1cc2c(=O)oc3ccccc3c2s1 | -12 | 5 | -15 | 18 | 16* | 0 | -3 | 2 | -14 | 25*
NS(=O)(=O)c1ccc(CCNC(=O)COc2ccc3c4c(c(=O)oc3c2)CCC4)cc1 | nt | 88* | -2 | -7 | 19* | -3 | -3 | -4 | -8 | 28*
CC(=O)Nc1ccc(C(=O)Nc2ccc(S(=O)(=O)N3CCOCC3)cc2)cc1 | -4 | 0 | 533 | 12 | 4 | -1 | nt | nt | nt | nt
CCOC(=O)c1c(C)n(C)c2cc(-c3cccc(C(F)(F)F)c3)c(O)cc12 | 12 | 1 | 1 | 35 | -6 | -2 | nt | nt | nt | nt
Clc1cccc(Nc2c3c(nc4ncnn24)CCC3)c1 | -12 | -13 | 2 | 29 | 4 | -3 | nt | nt | nt | nt
O=C(Nc1ccccc1Cl)N1CCN(c2ccc3nnc(-c4ccccc4)n3n2)CC1 | 14 | -12 | -9 | -28 | 16* | 1 | 0 | 8 | -1 | 24*
COc1cc(OC)c(OC)cc1/C=N/NC(=O)CC1C(=O)NN=C1C (centres undefined) | 3 | -4 | -3 | 30 | 37* | -1 | -3 | 66* | -5 | 55*
COc1ccc(S(=O)(=O)N2CCCCCC2)cc1C(=O)Nc1cc(C)ccn1 | nt | nt | 17 | nt | nt | nt | nt | nt | nt | nt
CCN1CCN(CC(O)COc2ccc3c(C)cc(=O)oc3c2)CC1 (centres undefined) | 22 | 4 | 33 | 4 | 15* | 0 | -4 | 1 | -7 | 23*
O=C(NCCC(c1ccccc1)c1ccccc1)c1cnc2sccn2c1=O | 1 | -12 | 14 | 23 | -6 | -5 | nt | nt | nt | nt
O=[N+]([O-])c1c(Nc2ccc(O)cc2)cc(Cl)c2nonc12 | 29 | 4 | 98 | 8 | 22* | -3 | -4 | 12 | -8 | 32*
CCOC(=O)c1cnc2c(cnn2C)c1NCCCn1ccnc1 | 10 | 3 | -1 | -11 | 75* | -1 | -3 | -10 | -4 | 81*
Cc1cc([N+](=O)[O-])nn1CC(=O)NC1CCCCC1 | 10 | -1 | 9 | 1 | -3 | -3 | nt | nt | nt | nt
COc1cccc(C(=O)NCCS(=O)(=O)NCc2ccc(Cl)cc2)c1 | nt | nt | -14 | nt | nt | nt | nt | nt | nt | nt
C=CCSc1nc2c(C(=O)OCC)nnn2c2ccccc12 | 8 | -23 | -13 | -33 | 28* | -3 | -4 | -4 | -11 | 39*
O=C(CN1C(=O)COc2ccc(S(=O)(=O)N3CCCCC3)cc21)NCc1ccccc1Cl | nt | -35 | -19 | 9 | 0 | -1 | nt | nt | nt | nt
CCN(CC)CCn1c(=N)n(CCOc2ccccc2)c2ccccc21 | 4 | 20 | -1 | -1 | -1 | -4 | nt | nt | nt | nt
CCCCn1c(N)c(N(CCC(C)C)C(=O)C2=NN(c3cc(C)ccc3C)C(=O)CC2)c(=O)[nH]c1=O | nt | nt | -2 | nt | nt | nt | nt | nt | nt | nt
COc1ccccc1C(=O)NCc1nnc(SCC(=O)Nc2nccs2)n1C | -7 | -12 | -15 | -2 | -3 | -3 | nt | nt | nt | nt
CCCCN(CC)CCCNC(=O)c1cc2c(=O)n(C)c3ccccc3c2n1C | 12 | 27 | 2 | 9 | 25* | -4 | -3 | -1 | -6 | 30*
Cn1c(=O)c2sccc2n2c(CCCC(=O)N3CCN(c4ccccn4)CC3)nnc12 | 29 | -28 | 19 | 22 | 13* | -4 | -3 | -1 | -6 | 20*
CCOC(=O)Nc1ccc(NC(=O)c2ccccc2F)cc1 | 7 | -7 | 2 | 3 | -2 | -1 | nt | nt | nt | nt
Cn1c(C(=O)NC2CCCC2)cc2c(=O)n(C)c3ccccc3c21 | 20 | -23 | -16 | 6 | 18* | -1 | -3 | -3 | -6 | 21*
CC(C)=CC(=O)Nc1cccc(S(=O)(=O)NC2=NCCCCC2)c1 | nt | nt | -3 | nt | nt | nt | nt | nt | nt | nt
COc1ccc(NC(=O)CSc2nnc3n2CCCCC3)cc1S(=O)(=O)N1CCOCC1 | nt | nt | 11 | nt | nt | nt | nt | nt | nt | nt
SMILES | SUMO HTRF inh | FID counter | SUMO Mot1 rescue | NALP1 yeast inh | VIM-2 inhibitor | IMP-1 inh-1 | IMP-1 inh-2 | VIM-2 FRET ctr | TEM-1 counter | VIM-2 confirm 2
CN1CCN(c2ccc(NC(=O)c3ccc4ccccc4c3)cc2)CC1 | 10 | 22 | 135 | 38 | 25* | -1 | -1 | -1 | -6 | 34*
Cc1ccc(-c2nnc3c4ccccc4c(C)nn23)cc1NC(=O)CN1CCOCC1 | 8 | 2 | nt | 3 | -3 | -4 | nt | nt | nt | nt
CCN1CCN(C(=O)CCn2c(=O)c3cccn3c3cccnc32)CC1 | 1 | -1 | -2 | 30 | 17* | -3 | -2 | 2 | -4 | 25*
CN1CCN(CCCNC(=O)c2cc3c(=O)n(C)c4ccccc4c3s2)CC1 | 7 | 22 | -38 | -8 | 21* | 3 | -3 | 1 | -7 | 29*
C=CCNC(=O)c1cc2c(=O)n3cccc(C)c3nc2s1 | 9 | -6 | 17 | 4 | 19* | -3 | -2 | -1 | -4 | 26*
Cc1nn(C)c(C)c1N1C(=O)c2cccc3c(Br)ccc(c23)C1=O | 25 | -29 | -10 | 38 | 1 | 1 | nt | nt | nt | nt
Cc1nc2ccccc2c2oc(C(=O)NCCCN3CCCC(C)C3)cc12 (centres undefined) | 2 | 27 | -7 | 5 | 18* | -2 | -3 | 2 | -6 | 29*
O=C(COC(=O)c1ccc(CO)cc1)Nc1ccc(OC(F)F)cc1 | 18 | -2 | -2 | -25 | 2 | 1 | nt | nt | nt | nt
O=C(O)C(c1ccccc1)N1C(=O)/C(=C\c2ccc(-c3ccc(Br)cc3)o2)SC1=S (centres undefined) | 10 | 14 | nt | 9 | 3 | -2 | nt | nt | nt | nt
CC(C)(C)OC(=O)C[C@H]1C/C=C\C[C@@H](CC(=O)N(CCO)Cc2ccccc2)C(=O)N[C@H](Cc2ccccc2)COC1=O | nt | nt | -16 | nt | nt | nt | nt | nt | nt | nt
